We go through ten compounds from ChEMBL document CHEMBL1152848, “Penetratin and derivatives acting as antifungal agents” (2009).

Peptide text beside a SMILES is read from it.

Assay type in all cases: functional
The subject of assay [1] is Cryptococcus neoformans. The experiment in a line: Antifungal activity against Cryptococcus neoformans ATCC 32264 assessed as growth inhibition at 50 uM after 48 hrs. The following applies: ATCC 32264, 48 h. Summed up: (§1)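 Percent growth inhibition by broth microdilution in RPMI-1640. Peptides were dissolved in DMSO (≤2%) and diluted to final 200–12.5 µM. Inoculum 1-5 × 10^3 CFU/ml, cells maintained on Sabouraud agar. Growth control (medium, inoculum, same DMSO, no compound) and sterility control per strain. Plates held 48 h at 35 °C, moist and dark, then read by microplate reader. Amphotericin B positive control. Duplicate tests.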

In assay [2] the test system is Candida albicans. The assay can be described thus: Antifungal activity against Candida albicans ATCC 10231 assessed as growth inhibition at 12.5 uM after 24 hrs. The following applies: ATCC 10231, 24 h. Put shortly: (§2)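 Percent growth inhibition in 96-well microdilution, RPMI-1640. Peptide stocks in DMSO (≤2%), diluted to final 200–12.5 µM. Inoculum adjusted to 1-5 × 10^3 CFU/ml, grown beforehand on Sabouraud–chloramphenicol agar 48 h at 30 °C. Compound-free growth control with matching DMSO, plus sterility control. Incubated 24 h at 35 °C in a moist dark chamber, then read by microplate reader. Amphotericin B as 100% inhibition reference. Duplicates.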

Assay [3] deals with Cryptococcus neoformans. The assay can be described thus: Antifungal activity against Cryptococcus neoformans ATCC 32264 assessed as growth inhibition at 200 uM after 48 hrs. The following applies: ATCC 32264, 48 h. Put shortly: as §1
In assay [4] the test system is Candida albicans. The experiment in a line: Antifungal activity against Candida albicans ATCC 10231 assessed as growth inhibition at 100 uM after 24 hrs. The following applies: ATCC 10231, 24 h. Summed up:
as §2

The test system of assay [5] is Candida albicans. The assay can be described thus: Antifungal activity against Candida albicans ATCC 10231 assessed as growth inhibition at 25 uM after 24 hrs. The following applies: ATCC 10231, 24 h. Summed up:
as §2

The subject of assay [6] is Cryptococcus neoformans. The assay can be described thus: Antifungal activity against Cryptococcus neoformans ATCC 32264 assessed as growth inhibition at 25 uM after 48 hrs. Conditions: ATCC 32264, 48 h. Summed up: as §1
Assay [7] concerns Candida albicans. The assay can be described thus: Antifungal activity against Candida albicans ATCC 10231 assessed as growth inhibition at 50 uM after 24 hrs. Conditions: ATCC 10231, 24 h. Put shortly: as §2
For assay [8], the system named is Cryptococcus neoformans. The assay can be described thus: Antifungal activity against Cryptococcus neoformans ATCC 32264 assessed as growth inhibition at 12.5 uM after 48 hrs. Conditions: ATCC 32264, 48 h. Put shortly:
as §1

In assay [9] the test system is Cryptococcus neoformans. The assay can be described thus: Antifungal activity against Cryptococcus neoformans ATCC 32264 assessed as growth inhibition at 100 uM after 48 hrs. Conditions: ATCC 32264, 48 h. Summed up: as §1
Assay [10] relates to Candida albicans. The assay can be described thus: Antifungal activity against Candida albicans ATCC 10231 assessed as growth inhibition at 200 uM after 24 hrs. Conditions: ATCC 10231, 24 h. Put shortly:
as §2

On to `NCCCC[C@H](NC(=O)[C@H](CCCCN)NC(=O)[C@H](Cc1c[nH]c2ccccc12)NC(=O)[C@@H](N)CCCCN)C(N)=O` (H-KWKK-NH2), for which the inhibition at 50 µM in the assay on Cryptococcus neoformans [1] and in the assay on Candida albicans [7] was 0% throughout. For the same compound, the inhibition at 12.5 µM with Candida albicans [2] and in the assay with Cryptococcus neoformans [8] was 0% in each case. The inhibition at 200 µM came to 0% in the assay on Cryptococcus neoformans [3] and 9% in the assay on Candida albicans [10]. In addition, the results for the inhibition at 100 µM in the assay with Candida albicans [4] and in the assay with Cryptococcus neoformans [9] were 2% and 0%, respectively. The inhibition at 25 µM with Candida albicans [5] and with Cryptococcus neoformans [6] was 0% each time.

As to `N=C(N)NCCC[C@H](N)C(=O)N[C@@H](CCC(N)=O)C(=O)N[C@@H](CCCCN)C(=O)N[C@@H](CCCCN)C(N)=O` (H-RQKK-NH2), the figures for the inhibition at 50 µM with Cryptococcus neoformans [1] and with Candida albicans [7] were 92% and 0%, respectively. Further, the results for the inhibition at 12.5 µM in the assay with Candida albicans [2] and with Cryptococcus neoformans [8] were 0% and 32%, respectively. Moreover, the inhibition at 200 µM in the assay with Cryptococcus neoformans [3] worked out at 100%; in the assay with Candida albicans [10], 6%. For the same compound, the inhibition at 100 µM in the assay with Candida albicans [4] was 0%; in the assay with Cryptococcus neoformans [9] it was 100%. The inhibition at 25 µM with Candida albicans [5] is 0%; with Cryptococcus neoformans [6], 62%.

Turning to `C[C@@H]1[C@H](O)[C@@H](C)/C=C/C=C/C=C/C=C/C=C/C=C/C=C/[C@H](O[C@@H]2O[C@H](C)[C@@H](O)[C@H](N)[C@@H]2O)C[C@@H]2O[C@](O)(C[C@@H](O)C[C@@H](O)[C@H](O)CC[C@@H](O)C[C@@H](O)CC(=O)O[C@H]1C)C[C@H](O)[C@H]2C(=O)O` [AMPHOTERICIN B], the inhibition at 50 µM in the assay on Cryptococcus neoformans [1] and in the assay on Candida albicans [7] was 100% in each case. Also, the inhibition at 12.5 µM in the assay with Candida albicans [2] and in the assay on Cryptococcus neoformans [8] was 100% throughout. Moreover, the inhibition at 200 µM in the assay with Cryptococcus neoformans [3] and in the assay with Candida albicans [10] was 100% in each case. The inhibition at 100 µM in the assay on Candida albicans [4] and in the assay with Cryptococcus neoformans [9] was 100% throughout. The inhibition at 25 µM in the assay with Candida albicans [5] and in the assay with Cryptococcus neoformans [6] was 100% each time.

Turning to `CC(=O)N1CCN(c2ccc(OCC3COC(Cn4ccnc4)(c4ccc(Cl)cc4Cl)O3)cc2)CC1` (stereo not given) [KETOCONAZOLE], the inhibition at 50 µM with Cryptococcus neoformans [1] and with Candida albicans [7] was 100% each time. The inhibition at 12.5 µM with Candida albicans [2] and in the assay with Cryptococcus neoformans [8] was 100% in each case. For the same compound, the inhibition at 200 µM in the assay with Cryptococcus neoformans [3] and in the assay with Candida albicans [10] was 100% in each case. In addition, the inhibition at 100 µM with Candida albicans [4] and in the assay with Cryptococcus neoformans [9] was 100% in each case. For the same compound, the inhibition at 25 µM with Candida albicans [5] and with Cryptococcus neoformans [6] was 100% throughout.

`CC[C@H](C)[C@H](NC(=O)[C@H](CCCCN)NC(=O)[C@@H](NC(=O)[C@H](CCC(N)=O)NC(=O)[C@@H](N)CCCNC(=N)N)[C@@H](C)CC)C(=O)N[C@@H](Cc1c[nH]c2ccccc12)C(=O)N[C@@H](Cc1ccccc1)C(=O)N[C@@H](CCC(N)=O)C(=O)N[C@@H](CC(N)=O)C(=O)N[C@@H](CCCNC(=N)N)C(=O)N[C@@H](CCCNC(=N)N)C(=O)N[C@@H](CCSC)C(=O)N[C@@H](CCCCN)C(=O)N[C@@H](Cc1c[nH]c2ccccc12)C(=O)N[C@@H](CCCCN)C(=O)N[C@@H](CCCCN)C(N)=O` [PENETRATIN]: the inhibition at 50 µM came to 100% in the assay on Cryptococcus neoformans [1] and 95% with Candida albicans [7]. The figures for the inhibition at 12.5 µM with Candida albicans [2] and in the assay with Cryptococcus neoformans [8] were 4% and 90%, respectively. The inhibition at 200 µM with Cryptococcus neoformans [3] and in the assay on Candida albicans [10] was 100% throughout. In addition, the inhibition at 100 µM in the assay on Candida albicans [4] and in the assay on Cryptococcus neoformans [9] was 100% in each case. Further, the inhibition at 25 µM in the assay with Candida albicans [5] was found to be 91%; with Cryptococcus neoformans [6] it was 100%.

In the case of H-RKFRRKFKK-NH2, the results for the inhibition at 50 µM with Cryptococcus neoformans [1] and with Candida albicans [7] were 13% and 33%, respectively. For the same compound, the inhibition at 12.5 µM in the assay with Candida albicans [2] and with Cryptococcus neoformans [8] was 0% throughout. The inhibition at 200 µM in the assay on Cryptococcus neoformans [3] was 73%; in the assay on Candida albicans [10], 61%. Moreover, the inhibition at 100 µM with Candida albicans [4] came to 44%; with Cryptococcus neoformans [9] it was 11%. For the same compound, the inhibition at 25 µM with Candida albicans [5] stood at 23%; with Cryptococcus neoformans [6], 9%.

For the compound H-RKRRKKK-NH2, the inhibition at 50 µM was 19% in the assay with Cryptococcus neoformans [1] and 0% with Candida albicans [7]. The inhibition at 12.5 µM with Candida albicans [2] and in the assay on Cryptococcus neoformans [8] was 0% in each case. In addition, the values for the inhibition at 200 µM in the assay on Cryptococcus neoformans [3] and with Candida albicans [10] were 60% and 43%, respectively. The values for the inhibition at 100 µM with Candida albicans [4] and in the assay with Cryptococcus neoformans [9] were 12% and 14%, respectively. Moreover, the figures for the inhibition at 25 µM in the assay with Candida albicans [5] and with Cryptococcus neoformans [6] were 0% and 10%, respectively.

Turning to H-RKRRKWKK-NH2, the inhibition at 50 µM was 11% in the assay with Cryptococcus neoformans [1] and 0% in the assay on Candida albicans [7]. The inhibition at 12.5 µM in the assay on Candida albicans [2] and with Cryptococcus neoformans [8] was 0% in each case. The inhibition at 200 µM in the assay with Cryptococcus neoformans [3] is 100%; with Candida albicans [10] it was 29%. Moreover, the inhibition at 100 µM amounted to 13% with Candida albicans [4] and 33% in the assay with Cryptococcus neoformans [9]. Also, the inhibition at 25 µM in the assay on Candida albicans [5] is 0%; in the assay on Cryptococcus neoformans [6] it was 6%.

For H-RKWRRKWKK-NH2, the inhibition at 50 µM in the assay with Cryptococcus neoformans [1] is 14%; with Candida albicans [7], 58%. Further, the inhibition at 12.5 µM worked out at 15% in the assay with Candida albicans [2] and 0% in the assay on Cryptococcus neoformans [8]. The inhibition at 200 µM in the assay on Cryptococcus neoformans [3] is 99%; in the assay on Candida albicans [10], 100%. For the same compound, the values for the inhibition at 100 µM in the assay on Candida albicans [4] and in the assay on Cryptococcus neoformans [9] were 76% and 68%, respectively. The inhibition at 25 µM in the assay with Candida albicans [5] stood at 40%; with Cryptococcus neoformans [6], 16%.

Take H-WKQKNIKWRFRQKMIR-NH2: the inhibition at 50 µM with Cryptococcus neoformans [1] turned out to be 36%; in the assay on Candida albicans [7], 0%. The inhibition at 12.5 µM in the assay with Candida albicans [2] and with Cryptococcus neoformans [8] was 0% in each case. Also, the results for the inhibition at 200 µM with Cryptococcus neoformans [3] and with Candida albicans [10] were 96% and 60%, respectively. The inhibition at 100 µM in the assay on Candida albicans [4] is 52%; in the assay on Cryptococcus neoformans [9] it was 92%. The inhibition at 25 µM in the assay on Candida albicans [5] was 0%; in the assay with Cryptococcus neoformans [6], 28%.

A word on the inhibition: it is the percentage by which the read-out fell short of the control.
